From paper PMC9253162 (Bioactive Materials, 2022)

Columns and labels:
[1] = test system: P. aeruginosa (ATCC-27853); experiment: MIC, turbidity-based broth dilution assay; format: cell-based, Pseudomonas aeruginosa; settings: 2–7 × 10^5 CFU/mL, 37 °C, 190 rpm, 16 h
Procedure, shortened: (§1)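 Turbidity-based broth dilution at 2–7 × 10^5 CFU/mL, shaken at 190 rpm and 37 °C for 16 h, with Polymyxin-B as positive control. For the selectivity index (HC50/MIC), hemolysis was measured on mouse red blood cells. Triton X-100 set 100% lysis, and RBCs in PBS gave the background that was subtracted. HC50 was taken as the concentration causing 50% hemolysis.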

[2] = test system: E. coli (ATCC-25922); experiment: MIC, turbidity-based broth dilution assay; format: cell-based, Escherichia coli; settings: 2–7 × 10^5 CFU/mL, 37 °C, 190 rpm, 16 h
Procedure, shortened: as §1

Substance: Polymyxin-B
- Minimum Inhibitory Concentration P. aeruginosa [1]: 1.0 µg/mL
- Minimum Inhibitory Concentration E. coli [2]: <0.5 µg/mL
